Screens (PubChem BioAssay)
Most compounds without a hit are left out; they make up all but 5% or so of the library.
CSC inhib: cancer stem cell inhibition. cancer stem cell-like cells viability, luminescence. inhibition, % at 7.5 µM. 1.1% of 300,000 active; in the data active = inhibition above about 75%; tested in HMLE shEcad cells
UPR CHOP act: activators of apoptotic arm of unfolded protein response (CHOP); CHO-CHOP luciferase reporter, UPR activation, luminescence; percent of tunicamycin response over DMSO baseline; activation, % at 10 µM; 0.34% of 330,000 active; AID 449763;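 active = at 10 µM dose, activation of 40% or more, normalized to positive control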;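 note: 100% = tunicamycin at 10 µg/mL and 0% = DMSO alone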
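System: CHO-CHOP luciferase reporter cell line | Buffer or medium: F12 medium containing 10% fetal bovine serum | Doses: One dose, 10 µM in 0.5% DMSO | Times: 6 h compound exposure at 37 °C after overnight seeding | Signal: Luciferase luminescence | Read-out: % activation vs tunicamycin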
Mdm2-MdmX inh: inhibitors of human Mdm2/MdmX interaction; 3% of 330,000 active; SaOS-2 split-luciferase Mdm2/MdmX complementation, luminescence; O15151+Q00987; inhibition, % at 8 µM;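 active = inhibition of at least 50% at 8 µM in the primary screen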
Target sequence (O15151 whole entry, looked up): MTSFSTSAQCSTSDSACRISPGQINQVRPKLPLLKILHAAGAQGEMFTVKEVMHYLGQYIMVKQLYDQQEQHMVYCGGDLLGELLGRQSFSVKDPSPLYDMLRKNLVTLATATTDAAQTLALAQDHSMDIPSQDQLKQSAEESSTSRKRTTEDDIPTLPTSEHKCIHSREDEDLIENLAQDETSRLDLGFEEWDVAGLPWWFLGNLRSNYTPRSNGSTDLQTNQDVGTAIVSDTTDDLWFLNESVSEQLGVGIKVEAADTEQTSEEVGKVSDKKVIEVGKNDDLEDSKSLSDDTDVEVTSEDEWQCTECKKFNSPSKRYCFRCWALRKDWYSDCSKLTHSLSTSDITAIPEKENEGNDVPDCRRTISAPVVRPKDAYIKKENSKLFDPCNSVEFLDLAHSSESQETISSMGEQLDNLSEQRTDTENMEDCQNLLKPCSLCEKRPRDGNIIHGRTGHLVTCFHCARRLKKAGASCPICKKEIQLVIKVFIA
Target sequence (Q00987 whole entry, looked up): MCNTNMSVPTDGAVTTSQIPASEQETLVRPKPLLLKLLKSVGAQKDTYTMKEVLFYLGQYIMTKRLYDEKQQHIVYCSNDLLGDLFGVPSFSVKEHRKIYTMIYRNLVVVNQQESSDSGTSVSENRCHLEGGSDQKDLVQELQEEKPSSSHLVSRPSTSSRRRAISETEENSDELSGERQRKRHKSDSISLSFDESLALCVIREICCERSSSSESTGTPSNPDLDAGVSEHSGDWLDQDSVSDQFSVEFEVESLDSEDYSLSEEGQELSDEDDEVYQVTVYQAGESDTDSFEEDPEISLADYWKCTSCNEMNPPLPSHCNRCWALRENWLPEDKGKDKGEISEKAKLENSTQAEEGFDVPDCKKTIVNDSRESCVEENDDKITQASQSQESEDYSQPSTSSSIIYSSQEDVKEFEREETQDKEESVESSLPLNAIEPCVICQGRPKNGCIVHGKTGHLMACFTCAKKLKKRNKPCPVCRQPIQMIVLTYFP
Beta apoptosis: blocks beta cell apoptosis; protection from apoptosis, % (test concentration not listed); 0.8% of 300,000 active; INS-1E cytokine-induced death, ATP luminescence, 48 h; percent of positive-control rescue, neutral wells zero;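 active = Every replicate reaches about 75%, or at least half do and their mean reaches it too, limit read from the data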;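 note: 0% = cytokine-treated negative control wells and 100% = positive control rescue; higher means more ATP so stronger rescue from cytokine killing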
T cruzi repl: T. cruzi replication inhibition; AID 1885; T. cruzi beta-gal in NIH3T3, luminescence, 90 h; 1.4% of 300,000 active; inhibition, % (test concentration not listed);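 active = mean inhibition across valid replicates above about 55%, limit read from the data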;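 note: signal also drops with host cell toxicity which is not excluded here; 0% = plate median of DMSO wells and 100% = zero luminescence signal; higher percent means less beta-gal luminescence so fewer parasites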
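System: mouse NIH/3T3 fibroblasts infected with β-gal-expressing T. cruzi Tulahuen C4 / Input: NIH/3T3 cells, 5,000 per well / Buffer or medium: Low-serum DMEM with 2% FBS / Probe or stimulus: 5000 reporter trypomastigotes per well / Schedule: ≥90 h infection period, 3 h prior cell attachment / Measured by: GalScreen luminescence, 60 min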
UPR XBP1 act: activators of adaptive arm of unfolded protein response (XBP1). CHO-XBP1 luciferase reporter, IRE1-XBP1 UPR activation, luminescence; percent of tunicamycin response, DMSO as zero. activation, % at 20 µM. 0.33% of 330,000 active. AID 463104;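 active = versus positive control, 20 µM dose yields 30% or more activation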;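 note: 100% = tunicamycin at 10 µg/mL and 0% = DMSO only wells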
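Assay system: IRE1-XBP1 luciferase reporter CHO line. Input: 1000 cells/well. Buffer or medium: F12 with 10% serum. Doses: 20 µM, 1% DMSO. Times: overnight seeding at 37 °C, 6 h compound treatment at 37 °C. Technique: Steady-Glo luciferase glow luminescence, 10 min after reagent addition.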
UPR CHOP confirm: confirmation of apoptotic unfolded protein response (CHOP) activators; CHO-CHOP cells, CHOP-luciferase reporter luminescence; percent of tunicamycin response, DMSO as zero; shares compounds with UPR CHOP act; activation, % at 10 µM; 64% of 1,000 active; in the data active = activation above about 33%;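 note: 0% = DMSO wells and 100% = tunicamycin 10 µg/mL wells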
UPR XBP1 confirm: confirmation of adaptive unfolded protein response (XBP1) activators; AID 485299; 63% of 1,000 active; shares compounds with UPR XBP1 act; CHO-XBP1 IRE1-XBP1 luciferase reporter, luminescence; activation, % at 20 µM;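 active = reporter signal at least 30% of the positive control's activation in two or more of four replicate wells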;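 note: plate controls were DMSO negative control for no effect and tunicamycin 10 µg/mL positive control for full effect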
Mdm2 MdmX conf: confirmation of human Mdm2/MdmX interaction inhibitors; shares compounds with Mdm2-MdmX inh; Mdm2-MdmX binding, luminescent assay; 55% of 10,000 active; inhibition, % at 8 µM; in the data active = inhibition above about 40%
Full FLuc ctr: counter-screen for Mdm2/MdmX inhibitors: full-length luciferase; AID 504607; SaOS-2 full-length luciferase counterscreen, luminescence; shares compounds with Mdm2-MdmX inh; inhibition, % at 8 µM; 77% of 6,200 active;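 active = mean inhibition at 8 µM reaching about 37%, which flags the compound as non-specific, limit read from the data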;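 note: p53-null SaOS-2 cells with luciferase driven by a doxycycline-inducible promoter; compound on cells about two nights before reading with doxycycline added after day one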
The depositor's hits bear a star; ? = inconclusive; · = not tested or not shown.

SMILES | CSC inhib | UPR CHOP act | Mdm2-MdmX inh | Beta apoptosis | T cruzi repl | UPR XBP1 act | UPR CHOP confirm | Mdm2 MdmX conf | Full FLuc ctr | others
CCN(CC)C(=O)C1CCCN(Cc2ccccc2)C1 (stereo not drawn) | -1 | 0 | 2 | -13 | 16 | -1 | · | · | ·
Oc1c(C(Nc2ccccn2)c2ccccn2)ccc2cccnc12 (stereo not drawn) | -4 | 59* | 53* | 87* | 55* | 15 | 71* | 71* | 45*
Cc1ccc(O)c(NC(=O)c2cc(-c3cccs3)on2)c1 | 19 | 9 | -65 | 4 | -10 | 4 | · | · | ·
O=C1CN(C(=O)COc2ccccc2)CCN1 | -10 | 0 | -23 | 3 | -4 | 3 | · | · | ·
Cc1cc(C(=O)c2ccc(C(C)(C)C)cc2)c(NC(=O)CCl)s1 | 50 | 50* | 78* | 22 | 20 | 6 | 94* | -5 | ·
O=C(c1ccc(CN2CCOCC2)cc1)N1CCN(c2cccc(Cl)c2)CC1 | 22 | 0 | -6 | 3 | ? | -5 | · | · | ·
Cc1ccc(S(=O)(=O)Nc2cccc3ncccc23)s1 | -4 | 219* | 101* | 32 | 53 | -6 | 10 | 5 | ·
CCOc1cc(/C=N/N=C(\N)c2nonc2N)cc(Br)c1OCc1cccc2ccccc12 | 15 | 107* | 69* | 24 | 8 | 268* | 30 | 59* | 33 | UPR XBP1 confirm=211*
CCCNC(=O)C(Cc1cccc(C#N)c1)NC(=O)c1ccc(C#N)cc1 (stereo not drawn) | -19 | 0 | 18 | -3 | · | -4 | · | · | ·
COc1ccccc1-c1nc(-c2ccc(C(=O)O)cc2)no1 | 2 | 0 | -4 | 0 | -8 | 1 | · | · | ·
COc1ccc(-c2[nH]n(-c3ccc([N+](=O)[O-])cc3)c(=O)c2C=NCc2ccc(F)cc2)cc1 | -2 | 42* | 80* | 1 | -6 | 53* | -1 | -19 | · | UPR XBP1 confirm=-1
COc1ccc(OC)c2sc(N(CCN(C)C)C(=O)/C=C/c3cccs3)nc12 | 18 | 67* | 97* | 30 | -5 | 7 | 11 | 100* | 0
COCc1cc(C)n(CC(=O)Nc2ccc(N3CCOCC3)cc2)c(=O)c1C#N | -9 | -1 | 10 | -2 | -7 | -4 | · | · | ·
Cc1ccc(C(=O)NC(C#N)=C(Cl)Cl)cc1 | · | 136* | 100* | · | 52 | -5 | 45* | 99* | 53*
Cc1ccc(-c2nn3c(C)nnc3c3ccccc23)cc1S(=O)(=O)NCCO | 4 | -1 | 38 | 5 | -4 | -2 | · | · | ·
CCOc1ccc(NS(=O)(=O)c2ccc3c(c2)N(C(C)=O)CCS3)cc1 | 12 | 0 | -1 | 5 | -5 | -5 | · | · | ·
CC1(C)Cc2c(c(N3CCOCC3)nc3sc(-c4ccc(C(=O)O)o4)c(N)c23)CO1 | 2 | 1 | 15 | 4 | -4 | -4 | · | · | ·
O=C(Cc1c(Cl)cccc1Cl)Nc1ccncc1Cl | 9 | -1 | 3 | 3 | -14 | -4 | · | · | ·
COc1ccc2[nH]cc(/C=C/c3cc[n+](C)cc3)c2c1 | -16 | -1 | 13 | 8 | 12 | 5 | · | · | ·
CC1CCN(Cc2c(C(=O)N/N=C/c3ccc(C(C)(C)C)cc3)nnn2-c2nonc2N)CC1 | 29 | 202* | 50* | 33 | 37 | 178* | 50* | 27 | · | UPR XBP1 confirm=117*
COc1ccc(NC(=O)[C@@H]2CC=C[C@@H]3CCN(C4CCCCC4)C(=O)[C@@H]32)cc1 | -10 | -2 | -10 | -5 | 3 | -3 | · | · | ·
Cc1cccc2c(=O)cc(C(F)(F)F)[nH]c12 | 16 | -1 | 38 | 0 | 5 | 0 | · | · | ·
CCCCCCCCCCn1c2c(c(=N)c3c1CCC3)CCC2 | 91* | 77* | 98* | 118* | 68* | 47* | 70* | 95* | 6 | UPR XBP1 confirm=44*
Cn1cc(CN2CCN(c3ccc(Cl)cn3)CC2)c(-c2ccccc2F)n1 | -5 | 2 | 9 | 1 | 18 | -2 | · | · | ·
CC1(C)Cc2c(cnn2-c2ccc(F)cc2)C(NC(=O)CCc2ccncc2)C1 (stereo not drawn) | · | 3 | -11 | · | -1 | -3 | · | · | ·
SMILES | CSC inhib | UPR CHOP act | Mdm2-MdmX inh | Beta apoptosis | T cruzi repl | UPR XBP1 act | UPR CHOP confirm | Mdm2 MdmX conf | Full FLuc ctr | others
CCc1ccccc1NC(=O)CN(C)C(=O)COC(=O)c1ccco1 | -16 | 0 | 6 | -6 | · | -2 | · | · | ·
O=C(CSc1nc2ccc(Nc3nc(N4CCOCC4)nc(N4CCOCC4)n3)cc2s1)Nc1ccccc1F | -4 | 106* | 91* | 7 | · | 277* | 111* | 26 | · | UPR XBP1 confirm=302*
CN(c1ccc(F)cc1)S(=O)(=O)c1ccc(Cl)c(C(=O)OCC(=O)NCc2ccco2)c1 | -4 | 0 | 19 | -7 | -6 | -6 | · | · | ·
COC(=O)[C@@H]1[C@@H](C#N)C2(c3ccccc3-c3ccccc32)N(c2ccc(Cl)cc2)N1C#N | 105* | 92* | 60* | -10 | -43 | 4 | 55* | 50* | 33
CN1CCN(Cc2cc(COCc3ccccc3)c3cccnc3c2O)CC1 | 1 | 131* | 60* | -2 | 77* | 26 | 54* | 75* | 30
CN(C)C(=O)CSc1cccc2cccnc12 | 51 | 214* | 70* | -13 | 44 | 4 | 205* | -3 | ·
COc1ccc(/C=N/Nc2nc3ccccc3[nH]2)cc1OC | 4 | 3 | -13 | 21 | -18 | 2 | · | · | ·
O=C(OC1CCN(c2ncc(C(F)(F)F)cc2Cl)CC1)c1ccc(Cl)cc1 | -23 | -1 | 22 | -7 | -4 | 0 | · | · | ·
COc1ccc(-c2csc(NCCc3nc4cc(Cl)c(Cl)cc4n3CCCO)n2)cc1 | -6 | 3 | 22 | 5 | 21 | -6 | · | · | ·
Oc1cc(-c2ccncc2)cc2cccnc12 | · | 70* | 91* | 46 | · | 34* | 66* | 66* | 52* | UPR XBP1 confirm=16
C/C(=N\NC(=O)C(C)Oc1ccc([N+](=O)[O-])cc1)c1ccccn1 (stereo not drawn) | 53 | 67* | 54* | 90* | ? | 7 | 42* | 32 | ·
FC(F)(F)c1nnc(-c2ccccc2)nc1Sc1ccccc1 | 44 | 201* | 52* | 5 | 16 | 22 | 59* | 18 | ·
COc1ccc(Nc2nc(CN3CCOCC3)nc3sc4c(c23)CCC(C)C4)cc1OC (stereo not drawn) | 7 | 0 | 17 | 1 | -20 | -3 | · | · | ·
